Data published in ChEMBL document CHEMBL1124399, “Synthesis and structure-activity studies of some disubstituted phenylisoxazoles against human picornavirus” (J Med Chem, 1989).
Values after ≈ are worked out from the molar mass of the structure shown. Values joined by “and” are separate entries in the source; they are usually repeats but may differ in a detail not shown here. Equal values may be shown once.

What was measured:
[1] = tested on: Enterovirus; test: In vitro anti-rhinovirus activity was measured as mean MIC for five serotypes, HRV-1A, -2, -22, -41, and -50; format: functional
Method in brief: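 Mean of plaque-reduction-assay MICs across five rhinovirus serotypes (HRV-1A, -2, -22, -41, -50), chosen to represent a range of sensitivity to this compound class.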

[2] = tested on: Enterovirus; test: Minimum inhibitory concentration against rhinovirus serotype 41; format: functional
Method in brief: (§1)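 Rhinovirus minimum inhibitory concentration (MIC) determined in a plaque reduction assay in cell culture, testing each serotype separately.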

[3] = tested on: Enterovirus; test: Minimum inhibitory concentration against rhinovirus serotype 1A; format: functional; method in brief: as §1
[4] = tested on: Enterovirus; test: Minimum inhibitory concentration against rhinovirus serotype 50; format: functional; method in brief: as §1
[5] = tested on: Enterovirus; test: Minimum inhibitory concentration against rhinovirus serotype 30; format: functional; method in brief: as §1
[6] = tested on: Enterovirus; test: Minimum inhibitory concentration against rhinovirus serotype 15; format: functional; method in brief: as §1
[7] = tested on: Enterovirus; test: Minimum inhibitory concentration against rhinovirus serotype 6.; format: functional; method in brief: as §1
[8] = tested on: Enterovirus; test: Minimum inhibitory concentration against rhinovirus serotype 21.; format: functional; method in brief: as §1
[9] = tested on: Enterovirus; test: Concentration required to inhibit 80 percent rhinovirus cell culture; format: functional
Method in brief: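 MIC80 is the concentration that inhibits 80% of the rhinovirus serotypes tested. It is derived from per-serotype MICs measured by plaque reduction assay.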

[10] = tested on: Enterovirus; test: Minimum inhibitory concentration against rhinovirus serotype 86; format: functional; method in brief: as §1
[11] = tested on: Enterovirus; test: (§2) In vitro anti-rhinovirus activity was measured as maximum testable levels - highest concentration of compound which causes no apparent effect on the cell monolayers; format: functional
[12] = tested on: Enterovirus; test: Minimum inhibitory concentration against rhinovirus serotype 67; format: functional; conditions: Enterovirus; read-out: MIC; method in brief: as §1
[13] = tested on: Enterovirus; test: as §2; format: functional; remark: listed apart in the source
[14] = tested on: Echovirus; test: In vitr oactivity against echovirus-3; format: functional
[15] = tested on: Enterovirus C; test: In vitro activity against coxsackie A- 4; format: functional
[16] = tested on: Enterovirus; test: Estimation by using phi 21 in combination with log P of compound 13 determined via RPHPLC-retention time procedure; format: functional
Method in brief: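 Values estimated by adding substituent π constants to the measured log P of a reference analogue. That reference log P came from reversed-phase HPLC retention times, with mobile phase at pH 7.4 and n = 3.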

[17] = tested on: Echovirus; test: In vitro activity against echovirus-30
[18] = tested on: Coxsackievirus; test: In vitro activity against coxsackie A- 21
[19] = tested on: Coxsackievirus; test: In vitro activity against coxsackie A-2; format: functional
[20] = tested on: Echovirus; test: In vitro activity against echovirus-12
[21] = tested on: Enterovirus C; test: In vitro activity against polioviurs-1 (Mahoney); format: functional
[22] = tested on: Echovirus; test: In vitro activity of the compound against echovirus-12
[23] = tested on: Coxsackievirus; test: In vitro activity against coxsackie A- 9; format: functional
[24] = tested on: Echovirus; test: In vitro activity against echovirus-4; format: functional
[25] = tested on: Echovirus; test: In vitro activity against echovirus-9 (Barty); format: functional
[26] = tested on: Enterovirus C; test: In vitro activity against polioviurs-2 (Lansing); format: functional
[27] = tested on: Coxsackievirus; test: In vitro activity against coxsackie A- 21; format: functional
[28] = tested on: Enterovirus; test: Minimum inhibitory concentration against rhinovirus serotype 1B.; format: functional; conditions: Enterovirus; read-out: MIC; method in brief: as §1
[29] = tested on: Coxsackievirus; test: In vitro activity against coxsackie A- 11; format: functional
[30] = tested on: Coxsackievirus; test: In vitro activity against coxsackie B-2; format: functional
[31] = tested on: Echovirus; test: In vitro activity against echovirus-3; format: functional

Structure (SMILES)	MIC [1]	MIC [2]	MIC [3]	MIC [4]	MIC ([5]; Enterovirus, read-out: MIC)	MIC ([6]; Enterovirus, read-out: MIC)	MIC ([8]; Enterovirus, read-out: MIC)	MIC80 [9]	MIC [10]	MIC [11]	MIC ([13]; Enterovirus, read-out: MIC)	other results
Cc1cc(CCCCCOc2c(C)cc(C3=NCCO3)cc2C)on1	0.78 µM (≈ 0.267 µg/mL)	1.6 µM (≈ 0.548 µg/mL)	0.02 µM (≈ 0.00685 µg/mL)	0.2 µM (≈ 0.0685 µg/mL)	0.2 µM (≈ 0.0685 µg/mL)	0.4 µM (≈ 0.137 µg/mL)	0.7 µM (≈ 0.24 µg/mL)	1.3 µM (≈ 0.445 µg/mL)	0.05 µM (≈ 0.0171 µg/mL)	0.8 µM (≈ 0.274 µg/mL)		MIC [7]: 1.2 µM (≈ 0.411 µg/mL); MIC ([7]; Enterovirus, read-out: MIC): 2.4 µM (≈ 0.822 µg/mL); MIC [8]: 0.5 µM (≈ 0.171 µg/mL)
COc1cc(C2=NCCO2)cc(OC)c1OCCCCCc1cc(C)no1	9.9 µM (≈ 3.71 µg/mL)	12.6 µM (≈ 4.72 µg/mL)	6.2 µM (≈ 2.32 µg/mL)			0.6 µM (≈ 0.225 µg/mL)	13.4 µM (≈ 5.02 µg/mL)	13.4 µM (≈ 5.02 µg/mL)		7.7 µM (≈ 2.88 µg/mL)	33.4 µM (≈ 12.5 µg/mL)	MIC [12]: 14.7 µM (≈ 5.5 µg/mL); MIC [13]: 16.7 µM (≈ 6.25 µg/mL)
Cc1cc(CCCCCOc2c(Cl)cc(C3=NCCO3)cc2C(C)(C)C)on1											12.4 µM (≈ 5.02 µg/mL)	
Cc1cc(CCCCCOc2c(Br)cc(C3=NCCO3)cc2Br)on1	0.63 µM (≈ 0.297 µg/mL)	2.1 µM (≈ 0.992 µg/mL)	0.1 µM (≈ 0.0472 µg/mL)		0.4 µM (≈ 0.189 µg/mL)		0.3 µM (≈ 0.142 µg/mL)	1.3 µM (≈ 0.614 µg/mL)		0.6 µM (≈ 0.283 µg/mL)		MIC [5]: 0.2 µM (≈ 0.0944 µg/mL); MIC [6]: 0.04 µM and 0.1 µM
Cc1cc(CCCCCOc2c(Cl)cc(C3=NCCO3)cc2Cl)on1 [WIN-54954]	0.7 µM (≈ 0.268 µg/mL)	0.9 µM (≈ 0.345 µg/mL)	0.02 µM (≈ 0.00767 µg/mL)	2.6 µM (≈ 0.997 µg/mL)	0.09 µM (≈ 0.0345 µg/mL)	0.3 µM (≈ 0.115 µg/mL)	0.3 µM (≈ 0.115 µg/mL)	0.3 µM (≈ 0.115 µg/mL)	0.02 µM (≈ 0.00767 µg/mL)			MIC [14]: 1.4 µM (≈ 0.537 µg/mL); MIC [15]: 1.4 µM (≈ 0.537 µg/mL); MIC [16]: 0.7 µM; MIC [17]: 0.08 µM (≈ 0.0307 µg/mL); MIC [18]: 0.008 µM (≈ 0.00307 µg/mL); MIC [19]: 8.6 µM (≈ 3.3 µg/mL); MIC [20]: 16.2 µM (≈ 6.21 µg/mL); MIC [21]: 0.65 µM (≈ 0.249 µg/mL); MIC [22]: 0.03 µM (≈ 0.0115 µg/mL); MIC [12]: 0.02 µM (≈ 0.00767 µg/mL); MIC [23]: 13.2 µM (≈ 5.06 µg/mL); MIC [24]: 0.39 µM (≈ 0.149 µg/mL); MIC [25]: 2.6 µM (≈ 0.997 µg/mL); MIC [26]: 0.55 µM (≈ 0.211 µg/mL); MIC [27]: 0.21 µM (≈ 0.0805 µg/mL); MIC [28]: 0.2 µM (≈ 0.0767 µg/mL); MIC [29]: 4.8 µM (≈ 1.84 µg/mL); MIC [30]: 0.13 µM (≈ 0.0498 µg/mL); MIC [31]: 0.18 µM (≈ 0.069 µg/mL)
Cc1cc(CCCCCOc2c(Cl)cc(C3=NCCO3)cc2Br)on1	0.61 µM (≈ 0.261 µg/mL)	1.8 µM (≈ 0.77 µg/mL)	0.04 µM (≈ 0.0171 µg/mL)	0.09 µM (≈ 0.0385 µg/mL)	0.08 µM (≈ 0.0342 µg/mL)	0.4 µM (≈ 0.171 µg/mL)	0.3 µM (≈ 0.128 µg/mL)	0.5 µM (≈ 0.214 µg/mL)	0.02 µM (≈ 0.00855 µg/mL)	0.6 µM (≈ 0.257 µg/mL)		MIC [8]: 0.2 µM (≈ 0.0855 µg/mL)
CCc1cc(C2=NCCO2)cc(C)c1OCCCCCc1cc(C)no1	5.18 µM (≈ 1.85 µg/mL)										35 µM (≈ 12.5 µg/mL)	
